From ChEMBL document CHEMBL4251680, “Catecholic Isoquinolines from Portulaca oleracea and Their Anti-inflammatory and β2-Adrenergic Receptor Agonist Activity” (J Nat Prod, 2018)

Experiments:
[1] = test system: RAW264.7; assay: cells; conditions: Mus musculus, RAW264.7, 24 h
[2] = molecular target: T1, Beta-2 adrenergic receptor (Homo sapiens, UniProt P07550); assay: Agonist activity at human beta2-AR expressed in CHOK1 cells co-expressing Galpha15 at 100 uM measured after 21 secs to 120 secs by Calcium-4 dye based FLIPR assay relative to 1 uM isoproterenol; assay type: functional, cell-based
In short: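 CHO-K1/Gα15 cells stably expressing β2-AR, grown in Ham's F12 with 10% FBS, hygromycin B and zeocin. Plated at 1.5 × 10^4 cells/well, 18 h, then loaded with FLIPR Calcium 4 dye for 1 h at 37 °C and 15 min at room temperature. Compounds from DMSO stocks diluted in HBSS/20 mM HEPES pH 7.4, added at 21 s. Read 120 s; stimulation ratio = (ΔRFU − background) relative to isoproterenol.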
Target sequence in this assay (P07550 whole entry, looked up): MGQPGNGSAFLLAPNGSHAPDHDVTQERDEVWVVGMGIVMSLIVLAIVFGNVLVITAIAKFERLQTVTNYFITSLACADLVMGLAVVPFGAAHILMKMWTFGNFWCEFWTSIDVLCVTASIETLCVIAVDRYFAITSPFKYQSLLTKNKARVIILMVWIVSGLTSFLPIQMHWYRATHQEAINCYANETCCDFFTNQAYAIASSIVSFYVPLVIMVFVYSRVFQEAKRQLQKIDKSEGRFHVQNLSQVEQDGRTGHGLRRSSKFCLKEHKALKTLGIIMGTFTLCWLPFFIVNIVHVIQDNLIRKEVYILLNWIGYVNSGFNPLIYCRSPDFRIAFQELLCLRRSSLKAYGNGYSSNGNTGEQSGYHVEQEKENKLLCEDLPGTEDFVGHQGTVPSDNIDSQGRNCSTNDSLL

[3] = molecular target: T1, Beta-2 adrenergic receptor; assay: Agonist activity at human beta2-AR expressed in CHOK1 cells co-expressing Galpha15 measured after 21 secs to 120 secs by Calcium-4 dye based FLIPR assay; assay type: functional, cell-based
Target sequence in this assay (P07550 whole entry): as the sequence (P07550 whole entry, looked up) above

Structure (SMILES): OCc1ccc(C2=NCCc3cc(O)c(O)cc32)o1
- EC50 [1]: 203 µM
- Activity [2]: 70.6%

Structure (SMILES): CC(C)C[C@H]1NCCc2cc(O)c(O)cc21
- EC50 [1]: 498 µM
- Activity [2]: 70.9%

Structure (SMILES): O=C1NCCc2cc(O)c(O)cc21
- EC50 [1]: 126 µM
- Activity [2]: 0.5%

Structure (SMILES): CC1=NCCc2cc(O)c(O)cc21
- EC50 [1]: 209 µM
- Activity [2]: 37.7%

Structure (SMILES): O=C1CC[C@H]2c3cc(O)c(O)cc3CCN12
- EC50 [1]: 35.4 µM
- Activity [2]: 70.2%

Structure (SMILES): O=C1c2cc(O)c(O)cc2CCn2cccc21
- EC50 [1]: 225 µM
- Activity [2]: -11.5%

Structure (SMILES): C[C@@H]1NCCc2cc(O)c(O)cc21
- EC50 [1]: 58.7 µM
- Activity [2]: 35.5%

Structure (SMILES): Oc1cc2c(cc1O)[C@@H](Cc1ccccc1)NCC2
- EC50 [1]: 107 µM
- EC50 [3]: 0.0879 µM
- Activity [2]: 90.8%

Structure (SMILES): CCOC(=O)CC[C@@H]1NCCc2cc(O)c(O)cc21
- EC50 [1]: 36.3 µM
- Activity [2]: 42%

Structure (SMILES): NCCc1ccc(O)c(O)c1 [DOPAMINE]
- EC50 [1]: 18 µM
- Activity [2]: 86.4%

Structure (SMILES): Oc1cc2c(cc1O)CCN=C2
- EC50 [1]: 248 µM
- Activity [2]: 41.1%

Structure (SMILES): Oc1cc2c(cc1O)C(c1ccco1)=NCC2
- EC50 [1]: 18.1 µM
- EC50 [3]: 5.1 µM
- Activity [2]: 91.8%

Structure (SMILES): Oc1cc2c(cc1O)CC[N+](Cc1ccco1)=C2
- EC50 [1]: 87.9 µM
- Activity [2]: 11.4%

Structure (SMILES): O=C(NO)c1ccc(O)c(O)c1
- EC50 [1]: 82.4 µM

Structure (SMILES): NCCc1ccc(O)c(O)c1S(=O)(=O)O
- EC50 [1]: 310 µM
- Activity [2]: 39.3%
